Screens: PubChem BioAssay, Sanford-Burnham Center for Chemical Genomics
STEP inh: STEP phosphatase inhibitors, primary screen, biochemical, fluorescence intensity, uHTS | Tyrosine-protein phosphatase non-receptor type 5 (Homo sapiens), P54829 | recombinant STEP, OMFP fluorogenic substrate | inhibition, % at 20 µM | actives 0.25% (n = 360,000) | AID 588621, 2011;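 active = inhibition at 20 µM, scaled per plate between control wells, above about 37%, limit read from the data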;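 note: 0% = DMSO with enzyme and substrate and 100% = substrate only without enzyme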
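Test system: STEP tyrosine phosphatase / Reagent: OMFP at 25 µM / Doses: 20 µM, 1% DMSO / Read-out: percent inhibition scaled to no-enzyme and uninhibited-enzyme controls, plate-pattern corrected / Detection: FITC-channel fluorescence of OMFP product / Medium: Bis-Tris buffer pH 6.0, 2.5 mM DTT, 0.005% Tween 20 / Schedule: 20 min at room temperature, dark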
DNMT1 inh: human DNMT1 methyltransferase inhibitors, primary screen, biochemical, molecular beacon, fluorescence, HinP1I cleavage, uHTS | inhibition (reported as % activation of signal), % at 10 µM | actives 0.83% (n = 360,000) | AID 588458, 2011 | DNA (cytosine-5)-methyltransferase 1 (Homo sapiens), P26358; in the data active = inhibition above about 50%
Scp1 inh: Scp-1 phosphatase inhibitors, primary screen, biochemical, colorimetric, uHTS; Recombinant Scp1, phosphopeptide, malachite green phosphate absorbance; actives 0.88% (n = 340,000); Carboxy-terminal domain RNA polymerase II polypeptide A small phosphatase 1 (Homo …; inhibition, % at 20 µM;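 active = inhibition above about 50% at 20 µM, limit read from the data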;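 note: plate controls were DMSO wells with enzyme for no effect and wells lacking enzyme for full effect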
Target sequence (Q9GZU7 76-261 limits assumed): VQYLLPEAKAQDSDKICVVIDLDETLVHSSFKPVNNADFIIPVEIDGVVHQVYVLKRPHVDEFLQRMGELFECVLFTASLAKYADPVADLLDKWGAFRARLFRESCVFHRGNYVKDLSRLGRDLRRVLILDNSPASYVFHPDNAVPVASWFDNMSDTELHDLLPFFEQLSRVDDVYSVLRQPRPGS
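Test system – truncated SCP-1 phosphatase (76-261aa) · Reagent – Phosphorylated 17-residue peptide substrate · Incubation – 45 min room-temperature reaction, 5 min colour, 30 min stabiliser · Detection – colorimetric phosphate reagent with accelerator and stabiliser, absorbance at 630 nm · Measure – % inhibition at 20 µM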
Rpn11 inh: Rpn11 (PSMD14) deubiquitinase inhibitors, primary screen, biochemical, fluorescence polarization, uHTS; inhibition, % at 20 µM; 26S proteasome non-ATPase regulatory subunit 14 (Homo sapiens), O00487; actives 0.59% (n = 360,000); human 26S proteasome, Ub4-pepOG fluorescence polarization; 20S core pre-blocked with epoxomicin;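 active = inhibition at 20 µM, scaled to each plate's controls, above about 33%, limit read from the data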
LMPTP inh: LMPTP phosphatase inhibitors, primary screen, biochemical, fluorescence intensity, uHTS; Low molecular weight phosphotyrosine protein phosphatase (Homo sapiens), P24666; recombinant LMPTP-A, OMFP fluorogenic substrate; inhibition, % at 20 µM; actives 0.22% (n = 360,000); AID 651560, 2012;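 active = compounds that cut the enzyme signal by at least half of the control window in the single-dose screen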;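 note: plate controls were DMSO wells with enzyme plus substrate for no effect and substrate without enzyme for full effect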
Target sequence (P24666 whole entry, looked up): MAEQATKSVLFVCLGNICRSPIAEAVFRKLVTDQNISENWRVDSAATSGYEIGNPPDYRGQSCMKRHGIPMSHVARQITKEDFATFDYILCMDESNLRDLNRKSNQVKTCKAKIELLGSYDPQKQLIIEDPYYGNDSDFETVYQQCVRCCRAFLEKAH
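Material: LMPTP-A; amount: 0.625 nM enzyme; doses: single 20 µM dose; times: reaction 50 min, room temperature, dark; technique: fluorescence intensity of OMFP turnover product; benchmarks: no-enzyme and uninhibited controls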
Scp-1 conf: Scp-1 phosphatase inhibitors, retest, confirmation, biochemical, colorimetric, single concentration | inhibition, % at 20 µM | shares compounds with Scp1 inh | AID 540281, 2011 | recombinant SCP-1 catalytic domain, phosphate release, malachite green absorbance | actives 61% (n = 2,500);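 note: plate controls were DMSO with enzyme for no effect and buffer wells lacking enzyme for full effect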
MG interference: colorimetric readout interference by compounds, confirmation, artefact control for Scp-1 inhibitor project, biochemical, single concentration; 2,500 tested, under 10 active; AID 540313, 2011; Colorimetric interference counterscreen, malachite green absorbance 630 nm; apparent inhibition (interference), % at 20 µM; shares compounds with Scp1 inh;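 note: compounds added after enzyme reaction finished so only phosphate colour detection is probed; plate controls were DMSO wells with completed Scp-1 reaction for no effect and substrate wells lacking enzyme for full effect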
Scp1 DSF: Scp-1 binding by thermal shift, confirmation, orthogonal assay for Scp-1 inhibitor project, biophysical, differential scanning fluorimetry; shares compounds with Scp1 inh; Recombinant SCP1, Sypro Orange thermal shift Tm; thermal shift relative to vanadate control, % at 40 µM; actives 25% (n = 1,500); AID 540329, 2011;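 active = substances whose mean melting-temperature shift, as a percentage of the reference inhibitor's shift, reaches about 5.3%, limit read from the data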;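 note: 0% = Tm of DMSO wells and 100% = Tm with sodium orthovanadate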
* marks the source's active call; other numbers are inactive results; / = no result shown. Rows were chosen to be rich in hits. Some 2% of all compounds tested hit in one or more screens of this group.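 Rule for the calls, unless noted: active = inhibition of at least 30% at 20 µM; inactive = the rest.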

SMILES	STEP inh	DNMT1 inh	Scp1 inh	Rpn11 inh	LMPTP inh	Scp-1 conf	MG interference	Scp1 DSF
C[n+]1ccccc1C1CCCC/C1=N\NC(N)=S (stereo unspecified)	0	8	113*	-5	-1	100*	1	-9
O=C(COc1ncnc2ccccc12)c1ccc(Cl)cc1	-1	-3	4	-5	-1	/	/	/
O=[N+]([O-])c1ccc(/C=N/NC2=NS(=O)(=O)c3ccccc32)cc1	5	6	3	-2	-2	/	/	/
Cc1cccc(C)c1NC(=O)NC1(C(=O)N2CCN3CCCC3C2)CCCCC1 (stereo unspecified)	0	2	70*	2	-1	-17	-13	/
Fc1ccc(Nc2cccc3nccnc23)cc1	-1	-16	-5	4	0	/	/	/
CCCCNc1nnc(Cc2ccc(Cl)cc2)c(=O)[nH]1	28	30	97*	-4	5	76*	-11	-2
Cc1ccc2nc(Cl)c(/C=N/NC(=O)c3ccccc3O)cc2c1	2	-3	72*	-6	3	21	-5	/
CC1(C)C2CC[C@]3(C)C(CC=C4[C@@H]5C[C@@](C)(CO)[C@@H](O)C[C@]5(C(=O)O)CC[C@]43C)[C@@]2(C)CC[C@@H]1O (stereo partly specified)	-1	-2	10	-10	1	/	/	/
COc1cc(/C=C/c2cccc[n+]2C)ccc1OCC(=O)Nc1ccccc1C	0	1	52*	-2	0	-3	-11	/
O=C(COC(=O)c1cc(-c2ccccc2Cl)nc2ccccc12)Nc1ncc(C(F)(F)F)cc1Cl	3	24	50*	-2	2	36*	-8	-10
NCc1ccccc1COc1ccccc1	0	4	11	-5	0	/	/	/
Cc1csc2c(=O)sc(NC(=O)c3ccc(F)cc3)nc12	0	8	0	-1	-2	/	/	/
O=C1NCCCC2c3c(cc(Br)c(O)c3Br)OC12N1CCCCC1 (stereo unspecified)	-2	1	57*	6	1	-9	-20	/
COc1ccc(N(CC(=O)NCCSCc2ccco2)S(=O)(=O)c2ccc(C)cc2)cc1	-3	-2	-11	-6	1	/	/	/
O=C(O)COc1ccc(Br)cc1/C=N/O	11	19	60*	-1	3	52*	-3	-14
Cc1ccc(-c2csc(C3=C(O)CN(NC(=O)c4ccco4)C3=N)n2)cc1	12	21	51*	1	41	35*	-2	-12
CC(=O)Nc1ccc(NC(=O)C(C)OC(=O)CCC2CCCC2)cc1 (stereo unspecified)	0	-1	-6	2	-1	/	/	/
O=C1N=c2ccccc2=C1c1sc(NS(=O)(=O)Cc2ccccc2)nc1O	9	-1	93*	4	4	84*	-6	31*
COCCN(CC1CCCN(C2Cc3ccccc3C2)C1)C(=O)CCC(N)=O (stereo unspecified)	1	1	9	5	3	/	/	/
CN(C(=O)COC(=O)c1ccc2c(c1)OCO2)C1CCCCC1	-3	0	-2	1	1	/	/	/
O=S1(=O)c2cccc3cccc(c23)N1CCBr	-2	-2	-12	5	-1	/	/	/
